Active and inactive are the calls of the source. The calls are words filed in the database; no cut-off is given here.
How the values were obtained:
[1] = tested on: Rattus norvegicus; assay: In vivo inhibition of Syk in Lewis rat assessed as reduction in FcgR-induced SLP76 phosphorylation in peripheral blood monocytes at 22 mg/kg, po measured after 2 hrs relative to vehicle-treated control; format: functional
Summary of the method: (§1)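 Single oral dose of 22 mg/kg to Lewis rats; blood sampled at 2, 4 and 24 h after dosing for compound level and ex vivo FcγR-induced phospho-SLP76 in peripheral blood monocytes.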

[2] = tested on: Rattus norvegicus; assay: Antiarthritic activity in Lewis rat collagen-induced arthritis model assessed as reversal of paw swelling at 3 to 30 mg/kg, po qd administered on day 15 post immunization measured after day 28; format: functional, organism-based
Summary of the method: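 Collagen arthritis in female Lewis rats (porcine collagen day 0, boost day 7); swollen-joint rats randomized and given oral doses of 3, 10 or 30 mg/kg once daily, days 15–28. Swelling scored visually three times a week, per paw 0−3 metatarsal plus 0−3 ankle, composite 0−12 per rat; group means calculated.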

[3] = molecular target: Interleukin-1 receptor-associated kinase 1 (Homo sapiens, UniProt P51617); assay: Competitive binding affinity to human IRAK1
[4] = organism: Rattus norvegicus; assay: Drug metabolism in rat; format: ADME, organism-based; settings: in vivo
[5] = Drug uptake in blood of Lewis rat collagen-induced arthritis model at 3 mg/kg, po qd administered on day 15 post immunization measured at 8 hrs on day 18; format: ADME, organism-based; design: dose 3 mg/kg, route oral; settings: read-out: Drug uptake
Summary of the method: (§2)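 Collagen-arthritic Lewis rats given 3, 10 or 30 mg/kg p.o. once daily from day 15; blood levels measured on day 18 (third day of treatment) at 4, 8 and 24 h after dosing.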

[6] = Drug uptake in Lewis rat blood at 22 mg/kg, po measured after 24 hrs; format: ADME, organism-based; design: dose 22 mg/kg, route oral; settings: read-out: Drug uptake; summary of the method: as §1
[7] = molecular target: STE20-like serine/threonine-protein kinase (Homo sapiens, UniProt Q9H2G2); assay: Competitive binding affinity to human SLK
[8] = Drug uptake in blood of Lewis rat collagen-induced arthritis model at 3 mg/kg, po qd administered on day 15 post immunization measured at 4 hrs on day 18; format: ADME, organism-based; design: dose 3 mg/kg, route oral; settings: read-out: Drug uptake; summary of the method: as §2

Sequence of Interleukin-1 receptor-associated kinase 1 (P51617 whole entry): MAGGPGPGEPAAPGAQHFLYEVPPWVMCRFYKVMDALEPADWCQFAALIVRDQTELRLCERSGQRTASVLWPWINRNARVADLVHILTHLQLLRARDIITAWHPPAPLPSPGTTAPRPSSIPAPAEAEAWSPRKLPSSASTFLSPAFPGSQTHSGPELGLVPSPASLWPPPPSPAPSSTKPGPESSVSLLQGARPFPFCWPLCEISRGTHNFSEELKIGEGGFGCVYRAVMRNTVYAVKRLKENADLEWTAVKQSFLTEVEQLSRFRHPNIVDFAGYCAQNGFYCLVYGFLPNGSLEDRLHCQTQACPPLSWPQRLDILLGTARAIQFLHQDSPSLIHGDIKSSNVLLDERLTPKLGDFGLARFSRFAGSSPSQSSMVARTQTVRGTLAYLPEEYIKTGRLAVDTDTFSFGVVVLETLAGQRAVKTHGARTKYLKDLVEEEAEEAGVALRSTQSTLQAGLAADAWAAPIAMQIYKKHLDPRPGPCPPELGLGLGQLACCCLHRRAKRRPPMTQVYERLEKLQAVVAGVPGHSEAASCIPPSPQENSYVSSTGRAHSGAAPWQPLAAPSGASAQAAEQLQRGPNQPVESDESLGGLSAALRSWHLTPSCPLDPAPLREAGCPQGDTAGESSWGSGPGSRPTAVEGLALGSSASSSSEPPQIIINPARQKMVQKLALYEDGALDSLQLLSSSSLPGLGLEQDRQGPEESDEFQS
Sequence of STE20-like serine/threonine-protein kinase (Q9H2G2 whole entry): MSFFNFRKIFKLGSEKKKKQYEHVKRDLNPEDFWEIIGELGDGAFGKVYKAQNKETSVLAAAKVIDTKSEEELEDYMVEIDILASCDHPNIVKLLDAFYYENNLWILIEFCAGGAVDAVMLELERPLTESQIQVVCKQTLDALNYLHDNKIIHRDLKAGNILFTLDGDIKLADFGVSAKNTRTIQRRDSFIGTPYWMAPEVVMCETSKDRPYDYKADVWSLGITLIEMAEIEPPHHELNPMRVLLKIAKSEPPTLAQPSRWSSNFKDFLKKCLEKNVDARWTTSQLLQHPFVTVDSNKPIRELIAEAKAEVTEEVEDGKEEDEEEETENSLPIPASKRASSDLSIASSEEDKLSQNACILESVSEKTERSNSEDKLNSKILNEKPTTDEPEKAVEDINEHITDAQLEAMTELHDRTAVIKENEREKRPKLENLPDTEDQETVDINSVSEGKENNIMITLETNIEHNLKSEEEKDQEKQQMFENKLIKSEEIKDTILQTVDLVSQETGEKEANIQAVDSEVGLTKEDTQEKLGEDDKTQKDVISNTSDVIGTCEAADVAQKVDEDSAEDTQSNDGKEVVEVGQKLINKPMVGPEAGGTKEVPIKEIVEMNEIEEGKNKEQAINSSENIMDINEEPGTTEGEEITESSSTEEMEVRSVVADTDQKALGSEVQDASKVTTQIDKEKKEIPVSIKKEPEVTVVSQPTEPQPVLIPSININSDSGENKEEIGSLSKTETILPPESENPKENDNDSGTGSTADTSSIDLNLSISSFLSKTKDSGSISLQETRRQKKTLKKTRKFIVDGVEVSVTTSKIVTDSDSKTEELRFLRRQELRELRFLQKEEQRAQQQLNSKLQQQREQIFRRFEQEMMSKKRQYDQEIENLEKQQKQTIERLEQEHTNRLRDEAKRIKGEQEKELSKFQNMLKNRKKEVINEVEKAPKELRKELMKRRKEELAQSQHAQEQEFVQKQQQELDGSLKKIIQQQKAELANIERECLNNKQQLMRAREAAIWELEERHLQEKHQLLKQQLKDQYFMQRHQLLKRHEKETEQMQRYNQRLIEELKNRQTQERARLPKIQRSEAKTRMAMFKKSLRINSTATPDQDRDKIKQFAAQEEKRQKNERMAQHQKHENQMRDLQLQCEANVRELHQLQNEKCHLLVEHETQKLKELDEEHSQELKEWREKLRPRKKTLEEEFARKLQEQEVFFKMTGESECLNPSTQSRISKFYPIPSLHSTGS

Kd [3]: 67 nM | Drug metabolism [4]: metabolite_notdetected | concentration at 8 h [5]: 65 nM | concentration at 24 h [6]: 300 nM | Kd [7]: 380 nM | concentration at 4 h [8]: 126 nM
Compound: NC(=O)c1nnc(N[C@@H]2CCCC[C@@H]2N)nc1Nc1cccc2cc[nH]c12
inhibition in vivo at 22 mg/kg [1]: 90% | Activity [2]: Active

Reference: ChEMBL document CHEMBL3414433, “Discovery and profiling of a selective and efficacious Syk inhibitor” (J Med Chem, 2015)
